The list is not random: actives were taken first. Their share in the collection is about 2.3%.
TRPC6 activator: activators of mouse TRPC6 channel; AID 2550; HEK293-TRPC6 membrane potential dye fluorescence; hits give high values; hit rate 0.13% among 310,000; Q61143; B-score at 10 µM;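 active = B-score of the integrated fluorescence ratio above library mean plus 3 SD, and starting fluorescence ratio within library mean plus 5 SD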;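 also: higher score means more depolarization so channel activation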
Target sequence (Q61143 whole entry, looked up): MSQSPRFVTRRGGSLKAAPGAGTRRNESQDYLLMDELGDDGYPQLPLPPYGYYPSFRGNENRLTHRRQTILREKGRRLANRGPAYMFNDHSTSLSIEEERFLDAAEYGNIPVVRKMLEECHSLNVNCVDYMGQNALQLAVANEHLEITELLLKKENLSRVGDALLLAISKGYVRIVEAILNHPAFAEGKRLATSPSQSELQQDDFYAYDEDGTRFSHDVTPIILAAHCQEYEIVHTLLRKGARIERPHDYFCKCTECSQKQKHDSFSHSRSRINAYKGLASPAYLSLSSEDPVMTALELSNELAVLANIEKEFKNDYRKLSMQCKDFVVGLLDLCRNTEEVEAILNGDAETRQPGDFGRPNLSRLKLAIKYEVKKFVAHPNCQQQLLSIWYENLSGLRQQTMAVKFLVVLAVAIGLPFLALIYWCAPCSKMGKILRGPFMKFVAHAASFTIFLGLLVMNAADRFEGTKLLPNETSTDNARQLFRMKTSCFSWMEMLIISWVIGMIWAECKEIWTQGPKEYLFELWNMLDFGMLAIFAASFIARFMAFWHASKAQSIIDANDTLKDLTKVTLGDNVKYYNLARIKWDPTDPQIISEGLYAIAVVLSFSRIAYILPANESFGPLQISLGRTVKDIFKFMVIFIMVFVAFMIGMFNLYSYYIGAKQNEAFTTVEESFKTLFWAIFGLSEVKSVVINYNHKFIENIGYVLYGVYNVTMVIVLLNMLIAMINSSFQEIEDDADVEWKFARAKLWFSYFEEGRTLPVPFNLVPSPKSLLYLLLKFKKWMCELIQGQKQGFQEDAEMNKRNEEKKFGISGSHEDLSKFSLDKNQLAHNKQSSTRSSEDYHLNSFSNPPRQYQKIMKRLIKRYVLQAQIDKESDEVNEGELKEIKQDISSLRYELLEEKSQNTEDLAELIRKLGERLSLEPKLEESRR
TRPC4 act: TRPC4 (mouse) channel activation; Q9QUQ5; HEK293 TRPC4beta/mu-opioid, Fluo4 calcium fluorescence; hits give high values; B-score at 10 µM; hit rate 0.49% among 310,000;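 active = B-score above 5 SD of library B-scores, and initial fluorescence ratio not above library mean plus 5 SD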;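 also: positive B-score marks a calcium rise read as TRPC4 activation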
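Test system: HEK293 cells stably co-expressing mouse TRPC4beta and mu-opioid receptor | Schedule: Fluo4 dye loading 45 min at room temperature, 110 s recording | Measured by: Kinetic Fluo4 calcium fluorescence, 5 s baseline at 1 Hz | Evaluation: B score of integrated ratio | Controls: Buffer (low) and maximal DAMGO (high)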
TRPC4 inh: inhibitors of mouse TRPC4 channel; Q9QUQ5; HEK293 TRPC4beta/mu-opioid, DAMGO-evoked Fluo4 calcium flux; hits give low values; B-score at 10 µM; hit rate 0.39% among 300,000; AID 2247;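 active = B-score over 3 SD under the library average, no early fluorescence shift, positive overall ratio signal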
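Assay system: HEK293 cells with stable TRPC4beta plus mu-opioid receptor expression. Dosing: single dose. Measured by: Fluo4 Ca2+ flux fluorescence. Also added: DAMGO in two steps, submaximal then maximal. Read-out: B score from integrated Fluo4 fluorescence ratio.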
TRPC6 inh: mouse TRPC6 channel inhibition; hit rate 1.1% among 310,000; Q61143; HEK293-TRPC6, membrane potential dye, ACh-evoked depolarization; hits give low values; B-score at 10 µM;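 active = B-score under library mean minus 3 SD, initial fluorescence not abnormally high, positive integrated signal ratio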;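 also: B-score derived from integrated fluorescence ratio over the kinetic read; more negative B-score means stronger inhibition of depolarization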
TRPC4 PAM: TRPC4 (mouse) allosteric potentiation; Q9QUQ5; HEK293 TRPC4beta/mu-opioid, DAMGO EC20, Fluo-4 Ca2+ flux; hits give high values; B-score at 10 µM; hit rate 0.42% among 310,000;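 active = B-score of calcium response area above 5 SD of library B-scores, with initial fluorescence ratio within 5 SD of library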;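 also: B-score of integrated fluorescence ratio over time as area under calcium response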
TRPC4 sel inh 2: mouse TRPC4 off-target activity of TRPC6 inhibitors, second screen. shares compounds with TRPC6 inh. hit rate 42% among 920. HEK293 TRPC4/MOR, membrane potential dye fluorescence; channel activated by saturating DAMGO dose. inhibition, % at 10 µM. AID 2776;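 active = compounds whose fluorescence signal differed from control wells by over 3 SD, either direction, in both duplicate plates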
TRPC4 spec: tests whether TRPC6 inhibitors also affect mouse TRPC4. shares compounds with TRPC6 inh. HEK293 TRPC4/mu-opioid, membrane potential fluorescence. activity change, negative = inhibition, % at 10 µM. hit rate 61% among 920. AID 2777;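 active = rise or fall in signal beyond 3 SD of buffer-only wells in both replicate plates, either sign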;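 also: integrated kinetic ratio of fluorescence range over baseline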
HEK293 MPD ctr 2-1: second check of TRPC6 inhibitor effects in parental HEK293 cells; shares compounds with TRPC6 inh; parental HEK293 membrane potential dye fluorescence; maximal acetylcholine challenge after compound addition; signal change vs control, % at 10 µM; hit rate 31% among 920;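 active = membrane potential signal moving either way by over 3 SD of the maximum-effect control, in both duplicate plates, meaning non-specific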
HEK293 MPD ctr-1: checks TRPC6 inhibitor effects in parental HEK293 cells. parental HEK293 membrane potential dye fluorescence. hit rate 60% among 920. shares compounds with TRPC6 inh. AID 2780. membrane potential signal change, % at 10 µM;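 active = membrane potential signal shifting up or down by more than 3 SD of buffer-only wells, on both duplicate plates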
HEK293 MPD ctr-2: counter-screen for TRPC6 modulators: effect in parental HEK293 cells. shares compounds with TRPC6 inh. membrane potential dye fluorescence. membrane potential signal change, % at 10 µM. hit rate 51% among 2,400;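 active = membrane potential signal moves up or down beyond 5 SD from buffer-only wells, on both duplicate plates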
HEK293 MPD ctr 2-2: second counter-screen for TRPC6 modulators: effect in parental HEK293 cells. hit rate 14% among 2,400. membrane potential dye fluorescence; after compound, maximal acetylcholine stimulation. inhibition, % at 10 µM. shares compounds with TRPC6 inh;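 active = membrane potential signal drops by more than 5 SD from the mean control signal, in both duplicate plates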;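 also: plate controls were acetylcholine ECmax control wells for no effect and buffer only wells for full effect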
TRPC4/MOR mod: selectivity of TRPC6 modulators against mouse TRPC4 | shares compounds with TRPC6 inh | HEK293 TRPC4/mu-opioid, membrane potential fluorescence | percent change from control (negative = decrease, positive = increase), % at 10 µM | hit rate 69% among 2,400 | AID 488927;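 active = membrane potential signal moved up or down beyond 5 SD of buffer control wells, in both duplicate plates, actives on both sides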;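 also: plate controls were assay buffer wells for no effect and DAMGO maximal-effect wells for full effect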
TRPC4 ctr inh 2: mouse TRPC4 off-target activity of TRPC6 modulators, second screen; inhibition, % at 10 µM; hit rate 55% among 2,400; HEK293 TRPC4/mu-opioid, membrane potential dye fluorescence; stimulated with maximal-effect DAMGO; shares compounds with TRPC6 inh; AID 488928;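 active = drop in membrane potential signal beyond 5 SD of the control wells in both duplicate plates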;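 also: TRPC4 counter screen for TRPC6 hits run under conditions tuned for TRPC6 not TRPC4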
TRPC6 block conf: mouse TRPC6 inhibitor confirmation | shares compounds with TRPC6 inh | inhibition, % at 10 µM | hit rate 43% among 3,300 | HEK293-TRPC6, membrane potential dye, ACh-evoked depolarization;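 active = fluorescence ratio falls more than 5 SD below the full-stimulation control mean, in both duplicate runs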;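 also: integrated fluorescence ratio of peak minus minimum over baseline after agonist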
TRPC6 act confirm: mouse TRPC6 activator confirmation | shares compounds with TRPC6 inh | HEK293-TRPC6 membrane potential dye fluorescence, FDSS | activation, % at 10 µM | hit rate 11% among 2,800;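 active = ratio signal rise beyond 5 SD above unstimulated control wells' mean, seen in both duplicate runs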;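 also: plate controls were buffer EC0 wells for no effect and acetylcholine ECmax response for full effect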
* = called active by the depositor; i = inactive; x = not tested or not shown; + = active, no number.

SMILES	TRPC6 activator	TRPC4 act	TRPC4 inh	TRPC6 inh	TRPC4 PAM	HEK293 MPD ctr-2	HEK293 MPD ctr 2-2	TRPC4/MOR mod	TRPC4 ctr inh 2	TRPC6 block conf	TRPC6 act confirm	others
O=C(COC(=O)c1ncc(Cl)c(Cl)c1Cl)Nc1cccnc1Cl	i	i	i	i	i	x	x	x	x	x	x
Cn1cc(C(F)(F)F)nc1-c1ccc(OCC(O)CNCCOc2ccc(O)c(C(N)=O)c2)cc1 (configuration not stated)	i	i	i	i	i	x	x	x	x	x	x
COc1cc(C(=O)Nc2ccc(N(C)C)cc2)cc(OC)c1OC	i	i	i	-6.4*	i	i	i	i	i	i	i
O=C1/C(=C\c2cc(Cl)c(O)c(Cl)c2)SC(=S)N1Cc1ccccc1	152*	97*	i	i	35*	+	i	538%*	i	i	594%*
CCCN1C(=O)/C(=C/c2ccc(N3CCCC3)c(C)c2)NC1=S	63*	58*	i	i	i	670%*	i	226%*	i	i	136%*
Cc1cc(C)n(C(C)CC(=O)Nc2ccc3c(c2)OCCO3)n1 (configuration not stated)	i	i	i	i	i	x	x	x	x	x	x
CCn1c2ccc(F)cc2c2nnc(SCCN3CCCCC3)nc21	i	i	i	-5.8*	i	-78%*	i	36%*	80%*	i	i
CN(C)CCCN1c2ccccc2Sc2ccc(C(F)(F)F)cc21	i	i	i	-7.2*	i	x	x	x	x	i	i	TRPC4 sel inh 2=70%*;TRPC4 spec=1.5%*;HEK293 MPD ctr 2-1=i;HEK293 MPD ctr-1=i
NC(N)=Nc1nc(-c2ccccc2)c2ccccc2n1	i	i	i	-5.4*	i	-174%*	i	-30%*	33%*	i	i
Cc1sc2nc(CN3CCCCC3)nc(Nc3ccc4c(c3)OCCO4)c2c1C	i	i	i	-5*	i	i	i	i	i	44%*	x
Cc1ccc(-c2nc3ncccn3c2Nc2ccccc2C)o1	i	i	i	-5.8*	i	-115%*	i	-18%*	68%*	i	i
CCOC(=O)N1CCC(Nc2ccc3nnc(-c4ccccc4)n3n2)CC1	i	i	i	-5.5*	i	i	i	i	i	68%*	x
COc1ccc(-c2sc(Nc3ccccc3)n[n+]2-c2ccc(F)cc2)c(C)c1C	i	i	i	-5.4*	i	i	i	i	63%*	i	i
CN(C)c1cc[n+](CC(=O)c2ccc(-c3ccccc3)cc2)cc1	i	i	i	-7.7*	i	x	x	x	x	i	x	TRPC4 sel inh 2=i;TRPC4 spec=-0.5%*;HEK293 MPD ctr 2-1=47%*;HEK293 MPD ctr-1=3.3%*
COc1ccc(CCNC(=O)CNS(=O)(=O)c2ccc(F)c(Cl)c2)cc1OC	i	i	i	i	i	x	x	x	x	x	x
CC(C)NCc1cc(Br)ccc1OCc1ccccc1	12*	i	i	-7.2*	i	403%*	i	96%*	83%*	81%*	116%*
CC(C)C(NC(N)=O)C(=O)NC1CCCCC1 (configuration not stated)	i	i	i	i	i	x	x	x	x	x	x
Cc1ccc(OC(=O)c2ccc([N+](=O)[O-])cc2Cl)cn1	i	i	i	i	i	x	x	x	x	x	x
N#Cc1ccc(/C=C/C(=O)c2ccco2)cc1	i	i	i	i	i	x	x	x	x	x	x
COc1cccc2c3c(c(C)nc12)CCN3c1ccccc1	i	i	i	-8.5*	i	-182%*	i	-33%*	72%*	68%*	i
COc1cc2c(cc1OC)C(C(=O)NC(C)c1ccccc1)CC(=O)N2 (configuration not stated)	i	i	i	i	i	x	x	x	x	x	x
COc1ccccc1-c1coc2c(CN3CCCC(C)C3)c(O)ccc2c1=O (configuration not stated)	i	i	i	-5.9*	i	i	i	i	i	i	i
CCN(CC)CCCN(Cc1cc2cc3c(cc2[nH]c1=O)OCO3)C(=S)NCc1ccco1	i	i	i	i	i	x	x	x	x	x	x
O=C(CN1CCCC1)Nc1ccc(-c2nc3cc(NC(=O)CN4CCCC4)ccc3o2)cc1	12*	i	i	i	i	218%*	i	28%*	i	i	76%*
CN(C)S(=O)(=O)c1ccc(N2CCCC2)c(C(=O)NC2CCC(O)CC2)c1 (configuration not stated)	i	i	i	i	i	x	x	x	x	x	x
CCOC(=O)c1nc2cc3n(c(C)c-2c1C)C(C)C(CC)=C3C (configuration not stated)	i	i	i	-6.5*	i	158%*	174%*	24%*	34%*	52%*	i
CCN1C(=O)[C@H]2[C@@H](c3ccc(-c4ccccc4)cc3)N3CCCC[C@@]3(C(=O)OC)[C@H]2C1=O	i	i	i	i	i	x	x	x	x	x	x

Screens (PubChem)
